This passage reports GFP response vs DMSO, GFP response relative to DMSO and GFP response, % of DMSO results from PubChem BioAssay.

Test [1] in a line: RPL19A-GFP modulators, yeast TOR pathway, confirmation, cell-based, S. cerevisiae, flow cytometry, cherry picks, mother/daughter gates (AID 2270;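 active = GFP response below 50% of the DMSO control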). The following applies: S. cerevisiae RPL19A-GFP strain, 3 h, at 10 µM, stronger effect = lower value, 100 = same GFP as DMSO wells. Background: In flow cytometry, cells or beads pass a laser one at a time.
Test [2] in a line: LAP4-GFP expression modulators in yeast, confirmation, cell-based, cherry picks, flow cytometry, mother/daughter gates (AID 2271;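 active = GFP response above 150% of the DMSO control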;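 note: ratio of sample to DMSO plate mean so 100% equals DMSO level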). The following applies: S. cerevisiae LAP4-GFP strain, 3 h, at 10 µM, stronger effect = higher value, 100 means same as DMSO control. In outline:
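Measured by: GFP by flow cytometry. Test system: GFP-fusion yeast strain. Input: yeast cells seeded at OD600 of 0.2. Timing: 30 °C, 3 h compound incubation, rotating. Buffer or medium: synthetic complete medium for yeast. Benchmarks: DMSO-only negative wells, rapamycin 400 ng/mL positive wells. Compound: 10 µM single dose.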

Test [3] is described as follows: modulators of MEP2-GFP levels in yeast, confirmation, S. cerevisiae, flow cytometry GFP, cherry picks (AID 2272;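 active = GFP response above 150% of the DMSO control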;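 note: ratio of well signal to plate DMSO mean so 100% equals DMSO level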). The following applies: S. cerevisiae MEP2-GFP strain, 3 h, at 10 µM, stronger effect = higher value.
A short description of test [4]: AGP1-GFP expression modulators, hit retest, confirmation, cell-based, flow cytometry, S. cerevisiae, cherry picks (AID 2273).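 Note: median GFP channel fluorescence over the whole cell population gate.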 The following applies: S. cerevisiae AGP1-GFP strain, 3 h, at 10 µM.
A short description of test [5]: modulators of CIT2-GFP expression in yeast, confirmation, S. cerevisiae, GFP fusion, cherry picks, mother/daughter gates (AID 2274). The following applies: S. cerevisiae CIT2-GFP strain, flow cytometry, 3 h, at 10 µM, stronger effect = higher value.
Where [6] appears, read: measured here: daughter cell gate.
The mark [7] stands for this setting: measured here: mother cell gate.
[8] abbreviates: measured here: daughter cell gate response.
The mark [9] stands for this setting: measured here: mother cell gate response.

Active and inactive are the calls of the source.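 Rule for the calls, unless noted: active = GFP response above 150% of the DMSO level; inconclusive = fewer than 70 events counted for a yeast strain; inactive = the rest.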

For `CCOC(=O)C(N)CSC1CC(=O)N(c2ccc(C(=O)OC)cc2)C1=O` (stereo not drawn), the GFP response vs DMSO in test [1] was 98% (inactive); in test [1] (setting [6]) it was 98.4%; in test [1] (setting [7]), 98.7%; in test [3] it was 100% (inactive). Besides, the results for the GFP response relative to DMSO in test [2], in test [2] (setting [8]) and in test [2] (setting [9]) were 102% (inactive), 102% and 101%, respectively. In addition, the GFP response, % of DMSO was 98.1% (inactive) in test [4], 98.3% (inactive) in test [5], 99.1% in test [5] (setting [6]) and 97.3% in test [5] (setting [7]).
With `CC1CC2=C(CC1/C=N/NC(N)=S)C(C)(C)CCC2` (stereo not drawn), the GFP response vs DMSO in test [1] is 96.4% (inactive); in test [1] (setting [6]) it was 92.7%; in test [1] (setting [7]), 95.3%; in test [3], 107% (inactive). Besides, the GFP response relative to DMSO in test [2] was 110% (inactive); in test [2] (setting [8]), 106%; in test [2] (setting [9]), 113%. The GFP response, % of DMSO in test [4] was 97.5% (inactive); in test [5], 91.5% (inactive); in test [5] (setting [6]), 88.4%; in test [5] (setting [7]), 90.7%.
For `COC(=O)c1ccc(C2Nc3cccc4cccc(c34)N2)cc1`, the GFP response vs DMSO in test [1] was 105% (inactive); in test [1] (setting [6]), 102%; in test [1] (setting [7]) it was 106%; in test [3], 103% (inactive). Further, the GFP response relative to DMSO in test [2] was 129% (inactive); in test [2] (setting [8]) it was 123%; in test [2] (setting [9]), 133%. For the same compound, the GFP response, % of DMSO in test [4] was 92.8% (inactive); in test [5], 93% (inactive); in test [5] (setting [6]), 90.2%; in test [5] (setting [7]) it was 93.2%.
As for `CC(C)n1c(=S)[nH]c2c1c(=O)[nH]c(=O)n2C`, the GFP response vs DMSO in test [1] was 98.8% (inactive); in test [1] (setting [6]), 97.3%; in test [1] (setting [7]) it was 99.8%; in test [3], 100% (inactive). Besides, the GFP response relative to DMSO is 99.8% (inactive) in test [2], 102% in test [2] (setting [8]) and 101% in test [2] (setting [9]). Besides, the GFP response, % of DMSO was 104% (inactive) in test [4], 100% (inactive) in test [5], 99.7% in test [5] (setting [6]) and 102% in test [5] (setting [7]).
Regarding `Cc1cccc(CS(=O)(=O)c2ncc(Cl)c(C(=O)NCc3ccccc3)n2)c1`, the GFP response vs DMSO in test [1] was 99% (inactive); in test [1] (setting [6]) it was 96.4%; in test [1] (setting [7]) it was 99.1%; in test [3] it was 100% (inactive). For the same compound, the GFP response relative to DMSO in test [2] was 108% (inactive); in test [2] (setting [8]), 108%; in test [2] (setting [9]), 108%. Further, the GFP response, % of DMSO in test [4] was 102% (inactive); in test [5], 95.2% (inactive); in test [5] (setting [6]), 91.5%; in test [5] (setting [7]), 95.5%.
As to `O=S(=O)(CCN(CCS(=O)(=O)C(F)(F)F)CC1CCCO1)C(F)(F)F` (stereo not drawn), the GFP response vs DMSO in test [1] is 92.9% (inactive); in test [1] (setting [6]), 96.2%; in test [1] (setting [7]), 86.3%; in test [3] it was 118% (inactive). Besides, the GFP response relative to DMSO is 219% (active) in test [2], 179% in test [2] (setting [8]) and 210% in test [2] (setting [9]). The GFP response, % of DMSO was 94.5% (inactive) in test [4], 111% (inactive) in test [5], 115% in test [5] (setting [6]) and 96.8% in test [5] (setting [7]).
Regarding `COc1ccc(-c2nc3cccc(C)n3c2NCc2ccco2)cc1OC`, the GFP response vs DMSO is 101% (inactive) in test [1], 99.5% in test [1] (setting [6]), 100% in test [1] (setting [7]) and 97.2% (inactive) in test [3]. For the same compound, the GFP response relative to DMSO is 100% (inactive) in test [2], 101% in test [2] (setting [8]) and 101% in test [2] (setting [9]). Also, the GFP response, % of DMSO in test [4] is 99.5% (inactive); in test [5], 97.2% (inactive); in test [5] (setting [6]), 99.3%; in test [5] (setting [7]), 97.1%.
As to `COc1cccc(C(=O)Nc2ccc(NC(=O)c3cc4ccccc4o3)c(OC)c2)c1`, the GFP response vs DMSO in test [1] is 100% (inactive); in test [1] (setting [6]), 98.1%; in test [1] (setting [7]), 103%; in test [3] it was 102% (inactive). Further, the GFP response relative to DMSO is 89% (inactive) in test [2], 92.5% in test [2] (setting [8]) and 89% in test [2] (setting [9]). The GFP response, % of DMSO was 95% (inactive) in test [4], 108% (inactive) in test [5], 105% in test [5] (setting [6]) and 111% in test [5] (setting [7]).
As for `CC(=O)Nc1ccc(Nc2cc(C)nc3c(-c4ccc(Cl)cc4)c(C)nn23)cc1`, the GFP response vs DMSO is 94.6% (inactive) in test [1], 94.4% in test [1] (setting [6]), 95.8% in test [1] (setting [7]) and 100% (inactive) in test [3]. The GFP response relative to DMSO was 94.1% (inactive) in test [2], 92.8% in test [2] (setting [8]) and 95.1% in test [2] (setting [9]). Besides, the GFP response, % of DMSO in test [4] was 95% (inactive); in test [5], 105% (inactive); in test [5] (setting [6]) it was 105%; in test [5] (setting [7]), 104%.
`Cc1ccc2[nH]cc(/C=C/c3cc[n+](C)cc3)c2c1`: the GFP response vs DMSO in test [1] was 106% (inactive); in test [1] (setting [6]), 106%; in test [1] (setting [7]) it was 105%; in test [3], 170% (inactive). Besides, the results for the GFP response relative to DMSO in test [2], in test [2] (setting [8]) and in test [2] (setting [9]) were 153% (active), 156% and 154%, respectively. For the same compound, the GFP response, % of DMSO in test [4] was 116% (inactive); in test [5], 147% (inactive); in test [5] (setting [6]), 156%; in test [5] (setting [7]), 140%.
For the compound `CCOc1ccc2nc(SCC(=O)NCC3CCCO3)c(C#N)cc2c1` (stereo not drawn), the GFP response vs DMSO in test [1] is 97.8% (inactive); in test [1] (setting [6]), 95.9%; in test [1] (setting [7]), 99.2%; in test [3] it was 97.8% (inactive). The GFP response relative to DMSO was 99.8% (inactive) in test [2], 100% in test [2] (setting [8]) and 101% in test [2] (setting [9]). Moreover, the GFP response, % of DMSO was 96.3% (inactive) in test [4], 90% (inactive) in test [5], 91.5% in test [5] (setting [6]) and 88% in test [5] (setting [7]).
Consider `CCOc1cc(/C=C2\N=C(C)OC2=O)cc(Br)c1OCCc1ccccc1`, for which the GFP response vs DMSO in test [1] is 100% (inactive); in test [1] (setting [6]), 99.8%; in test [1] (setting [7]), 101%; in test [3], 99.5% (inactive). Further, the GFP response relative to DMSO in test [2] is 102% (inactive); in test [2] (setting [8]), 95%; in test [2] (setting [9]) it was 103%. Moreover, the GFP response, % of DMSO is 97.3% (inactive) in test [4], 92.1% (inactive) in test [5], 92.7% in test [5] (setting [6]) and 88.6% in test [5] (setting [7]).
Consider `CS(=O)(=O)Nc1ccc(C2=NN(S(C)(=O)=O)C(c3ccc4c(c3)OCO4)C2)cc1` (stereo not drawn), for which the GFP response vs DMSO is 98.6% (inactive) in test [1], 98.4% in test [1] (setting [6]), 99.4% in test [1] (setting [7]) and 104% (inactive) in test [3]. For the same compound, the GFP response relative to DMSO was 97.4% (inactive) in test [2], 102% in test [2] (setting [8]) and 99.3% in test [2] (setting [9]). For the same compound, the GFP response, % of DMSO is 102% (inactive) in test [4], 103% (inactive) in test [5], 99.7% in test [5] (setting [6]) and 103% in test [5] (setting [7]).
